Laboratory results: ChEMBL document CHEMBL1770136, “A class of novel N-isoquinoline-3-carbonyl-L-amino acid benzylesters: synthesis, anti-tumor evaluation and 3D QSAR analysis” (Eur J Med Chem, 2011)

Tests used:
[1] = system: HL-60; test: Antiproliferative activity against human HL60 cells after 48 hrs by MTT assay; assay type: functional, cell-based; conditions: HL-60, 48 h
Procedure, shortened: (§1)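 MTT assay in 96-well cultures; HL-60 or HeLa cells at 1×10^4/ml in RPMI-1640 with 10% FCS, penicillin and streptomycin, 37 °C, 5% CO2. After 24 h, medium renewed with compound (final 1 mM to 1 nM) for 48 h, then renewed again for 4 h. Residue dissolved in DMSO, absorbance read; inhibition = (C−T)/C, IC50 computed.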

[2] = system: CCRF S-180; test: Antitumor activity against mouse S180 cells xenografted in ICR mouse assessed as tumor growth inhibition at 100 umol/kg/day, ip qd for 7 days measured 24 hrs after last dose relative to control; assay type: functional; conditions: CCRF S-180, ip
Procedure, shortened: (§2)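 Male ICR mice, 10–12 weeks old. S180 cells from serially passaged ascites; 1×10^7 viable cells in 0.2 ml saline injected subcutaneously at right oxter. Dosing began 24 h later, 10 per group. Daily i.p. dose of 100 µmol/kg in 0.2 ml saline for 7 days; saline and i.p. cytarabine as controls. Tumors excised and weighed 24 h after last dose; inhibition calculated versus saline group.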

[3] = system: HeLa; test: Antiproliferative activity against human HeLa cells after 48 hrs by MTT assay; assay type: functional, cell-based; procedure, shortened: as §1
[4] = system: Mus musculus; test: Neurotoxicity in ICR mouse assessed as neurotoxic behavior at 15 to 540 mg/kg, po after 7 days; assay type: toxicity, organism-based; design: dose 15-540 mg/kg, route oral; conditions: in vivo, 168 h
Procedure, shortened: (§3)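 Healthy mice were given the compound orally at 15, 90 and 540 mg/kg and observed for 7 days for neurotoxic signs (tremor, twitch, jumping, tetanus, supination) and for deaths. Organs were examined by necropsy on day 7.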

[5] = system: CCRF S-180; test: Antitumor activity against mouse S180 cells xenografted in ICR mouse assessed as decrease of tumor weight at 10 umol/kg, po qd for 7 days measured 24 hrs after last dose; assay type: functional
Procedure, shortened: (§4)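 S180 solid tumors started as 1×10^7 ascites-derived cells s.c. in male ICR mice, 10–12 weeks old. From 24 h, oral doses of 1, 10 or 100 µmol/kg/day in 0.2 ml saline for 7 days; oral saline negative control, i.p. cytarabine 100 µmol/kg positive control. Tumors weighed 24 h after last dose; n = 12 per table footnote.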

[6] = system: CCRF S-180; test: Antitumor activity against mouse S180 cells xenografted in ICR mouse assessed as decrease of tumor weight at 100 umol/kg, po qd for 7 days measured 24 hrs after last dose; assay type: functional; procedure, shortened: as §4
[7] = Apparent permeability from basolateral to apical side of human Caco2 cells up to 120 mins by HPLC analysis; assay type: ADME, cell-based; conditions: Caco-2
Procedure, shortened: (§5)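 Caco-2 monolayers on polycarbonate transwell filters, TEER about 700 Ω cm², rechecked after each test. Compounds in HBSS at final 4 mM on the donor side, 37 °C. Receiver side sampled at 30, 60, 90 and 120 min and measured by HPLC. Papp = dQ/dt·1/(A·C0), area 1 cm²; n = 4.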

[8] = Acute toxicity in ICR mouse assessed as mouse survival at 540 mg/kg, po; assay type: organism-based; design: dose 540 mg/kg, route oral; conditions: in vivo, read-out: Activity; procedure, shortened: as §3
[9] = Apparent permeability from apical to basolateral side of human Caco2 cells up to 120 mins by HPLC analysis; assay type: ADME, cell-based; conditions: Caco-2; procedure, shortened: as §5
[10] = Acute toxicity in po dosed ICR mouse assessed as changes in organs after 7 days by necropsy analysis; assay type: organism-based; conditions: in vivo; procedure, shortened: as §3
[11] = system: CCRF S-180; test: Antitumor activity against mouse S180 cells xenografted in ICR mouse assessed as decrease of tumor weight at 1 umol/kg, po qd for 7 days measured 24 hrs after last dose; assay type: functional; procedure, shortened: as §4
[12] = system: Mus musculus; test: Acute toxicity in ICR mouse assessed as changes in organs at 15 to 540 mg/kg, po after 7 days by necropsy analysis; assay type: organism-based; design: dose 15-540 mg/kg, route oral; conditions: in vivo, 168 h; procedure, shortened: as §3
[13] = system: CCRF S-180; test: Antitumor activity against mouse S180 cells xenografted in ICR mouse assessed as decrease of tumor weight at 100 umol/kg, ip qd for 7 days measured 24 hrs after last dose; assay type: functional; procedure, shortened: as §2

IC50 [1] [nM]	IC50 [3] [nM]	SMILES	inhibition in vivo at 100 µmol/kg [2] [%]	further results
99.9	508	O=C(N[C@@H](Cc1ccc(O)cc1)C(=O)OCc1ccccc1)c1cc2ccccc2cn1	28	
44.5	181	NC(=O)CC[C@H](NC(=O)c1cc2ccccc2cn1)C(=O)OCc1ccccc1	11.9	
83.6	214	O=C(CC[C@H](NC(=O)c1cc2ccccc2cn1)C(=O)OCc1ccccc1)OCc1ccccc1	25.2	
87.6	263	O=C(N[C@@H](Cc1c[nH]cn1)C(=O)OCc1ccccc1)c1cc2ccccc2cn1	24.3	
74	411	O=C(C[C@H](NC(=O)c1cc2ccccc2cn1)C(=O)OCc1ccccc1)OCc1ccccc1	37.5	
68.2	196	NCCCC[C@H](NC(=O)c1cc2ccccc2cn1)C(=O)OCc1ccccc1	17.1	
70.4	135	O=C(N[C@@H](CO)C(=O)OCc1ccccc1)c1cc2ccccc2cn1	40.4	
78.9	118	CC(C)[C@H](NC(=O)c1cc2ccccc2cn1)C(=O)OCc1ccccc1	29.7	
44.9	309	CSCC[C@H](NC(=O)c1cc2ccccc2cn1)C(=O)OCc1ccccc1	39.6	
91.8	151	O=C(N[C@@H](Cc1ccccc1)C(=O)OCc1ccccc1)c1cc2ccccc2cn1	30.1	
96.3	185	CC[C@@H](C)[C@H](NC(=O)c1cc2ccccc2cn1)C(=O)OCc1ccccc1	20.9	
86.9	216	NC(=O)C[C@H](NC(=O)c1cc2ccccc2cn1)C(=O)OCc1ccccc1	36.7	
66.1	396	O=C(N[C@@H](Cc1c[nH]c2ccccc12)C(=O)OCc1ccccc1)c1cc2ccccc2cn1	36.9	
949	1320	O=C(O)c1cc2ccccc2cn1	11.5	Papp B→A at 2 h [7]: 9.28 ×10⁻⁶ cm/s; Papp A→B at 2 h [9]: 9.47 ×10⁻⁶ cm/s
53.4	87.7	O=C(OCc1ccccc1)[C@@H]1CCCN1C(=O)c1cc2ccccc2cn1	44.5	Activity [5]: 1.243 g; Activity [6]: 1.021 g; Activity [11]: 1.661 g
84.8	154	C[C@H](NC(=O)c1cc2ccccc2cn1)C(=O)OCc1ccccc1	40.6	
		Nc1ccn([C@@H]2O[C@H](CO)[C@@H](O)[C@@H]2O)c(=O)n1 [CYTARABINE]	54.8	Activity [13]: 0.814 g
57.4	195	O=C(CNC(=O)c1cc2ccccc2cn1)OCc1ccccc1	16.1	

SMILES	IC50 [1] [nM]	IC50 [3] [nM]	inhibition in vivo at 100 µmol/kg [2] [%]	further results
CC(C)C[C@H](NC(=O)c1cc2ccccc2cn1)C(=O)OCc1ccccc1	72.8	111	47.1	Activity [4]: Non-toxic; Activity [5]: 1.011 g; Activity [6]: 0.938 g; Papp B→A at 2 h [7]: 7.12 ×10⁻⁶ cm/s; survival [8]: 100%; Papp A→B at 2 h [9]: 17.2 ×10⁻⁶ cm/s; LD50 at 168 h [10]: > 540 mg/kg; Activity [11]: 1.298 g; Activity [12]: Non-toxic
C[C@H](O)[C@H](NC(=O)c1cc2ccccc2cn1)C(=O)OCc1ccccc1	62.2	98.7	54.4	Activity [4]: Non-toxic; Activity [5]: 1.184 g; Activity [6]: 0.802 g; Papp B→A at 2 h [7]: 7.05 ×10⁻⁶ cm/s; survival [8]: 100%; Papp A→B at 2 h [9]: 18.6 ×10⁻⁶ cm/s; LD50 at 168 h [10]: > 540 mg/kg; Activity [11]: 1.315 g; Activity [12]: Non-toxic
